Active and inactive are the calls of the source. The calls are words filed in the database; no cut-off is given here.
Key:
MV4-11 [1] = test: Induction of apoptosis in human MV4-11 cells harboring FLT3-ITD mutant assessed early apoptotic cells at 0.03 uM after 72 hrs by AnnexinV-FITC/Propidium iodide staining based flow cytometric analysis (reference value: 7.34 %); format: functional
MV4-11 [2] = test: Induction of apoptosis in human MV4-11 cells harboring FLT3-ITD mutant assessed early apoptotic cells at 0.03 uM after 48 hrs by AnnexinV-FITC/Propidium iodide staining based flow cytometric analysis (reference value: 11.84 %); format: functional
MOLM-13 [3] = test: Antitumor activity against human MOLM-13 cells harboring FLT-3 ITD mutant xenografted in BALB/c nude mouse assessed as decrease in phosphorylated STAT5 at Y694 residue at 150 mg/kg, po measured after 3 hrs by Western blot analysis; format: functional, organism-based
Procedure, shortened: (§1)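 Mice bearing s.c. MOLM-13 xenografts given a single oral dose of 150 mg/kg. Tumours harvested at 3 h; lysates immunoblotted for phospho-FLT3, -STAT3, -STAT5, -Akt and total actin.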

MV4-11 [4] = test: Induction of apoptosis in human MV4-11 cells harboring FLT3-ITD mutant assessed late apoptotic cells at […] after 72 hrs by AnnexinV-FITC/Propidium iodide staining based flow cytometric analysis (reference value: 1.48 %); format: functional; settings: dose 0.15 µM
MV4-11 [5] = test: Induction of apoptosis in human MV4-11 cells harboring FLT3-ITD mutant assessed viable cells at […] after 48 hrs by AnnexinV-FITC/Propidium iodide staining based flow cytometric analysis (reference value: 86.15 %); format: functional; settings: dose 0.15 µM
MV4-11 [6] = test: Antitumor activity against human MV4-11 cells harboring FLT-3 ITD mutant xenografted in BALB/c nude mouse assessed as tumor growth inhibition at 25 mg/kg, po administered daily for 21 days relative to control; format: functional; settings: MV4-11, 504 h, time 21 day, read-out: TGI
Procedure, shortened: (§2)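 Female BALB/c nude mice implanted s.c. in right flank with 1 × 10^7 MV4-11 cells in serum-free medium mixed 1:1 with Matrigel. Randomised on day 11 at mean 146–150 mm3 (n=10/group); oral hydrochloride salt once daily for 21 days in 0.5% methylcellulose/0.1% Tween-80. Doses are free-base equivalents; caliper twice weekly; ANOVA with Dunnett's test.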

MV4-11 [7] = test: Induction of apoptosis in human MV4-11 cells harboring FLT3-ITD mutant assessed increase in cleaved caspase-3/7 after 16 hrs by Caspase-Glo 3/7 assay; format: functional, cell-based
MV4-11 [8] = test: Induction of apoptosis in human MV4-11 cells harboring FLT3-ITD mutant assessed late apoptotic cells at 0.03 uM after 72 hrs by AnnexinV-FITC/Propidium iodide staining based flow cytometric analysis (reference value: 1.48 %); format: functional
MV4-11 [9] = test: Induction of apoptosis in human MV4-11 cells harboring FLT3-ITD mutant assessed as increase in early apoptotic cells after 48 hrs by AnnexinV-FITC/Propidium iodide staining based flow cytometric analysis; format: functional, cell-based; settings: dose 0.03-0.15 µM
MV4-11 [10] = test: Antitumor activity against human MV4-11 cells harboring FLT-3 ITD mutant xenografted in BALB/c nude mouse assessed as tumor growth inhibition at 100 mg/kg, po administered daily for 21 days relative to control; format: functional; settings: MV4-11, 504 h, time 21 day, read-out: TGI; procedure, shortened: as §2
MOLM-13 [11] = test: Antitumor activity against human MOLM-13 cells harboring FLT-3 ITD mutant xenografted in BALB/c nude mouse assessed as decrease in phosphorylated STAT3 at Y704 residue at 150 mg/kg, po measured after 3 hrs by Western blot analysis; format: functional, organism-based; procedure, shortened: as §1
MOLM-13 [12] = test: Antitumor activity against human MOLM-13 cells harboring FLT-3 ITD mutant xenografted in BALB/c nude mouse assessed as tumor growth inhibition at 150 mg/kg, […] relative to control; format: functional; settings: MOLM-13, 168 h, route po, read-out: TGI
RS4-11 = test: Antiproliferative activity against human RS4-11 cells assessed as reduction in cell viability incubated for 48 hr by CellTiter-Glo assay; format: functional, cell-based; settings: RS4-11, 48 h
MV4-11 [13] = test: Induction of cell cycle arrest in human MV4-11 cells harboring FLT3-ITD mutant assessed increase in cell accumulation at G1 phase after 24 hrs by Propidium iodide staining based flow cytometric analysis; format: functional
Procedure, shortened: (§3)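 Cells then fixed in ice-cold 70% ethanol, stained with 20 ng/ml propidium iodide, and cell-cycle phases measured by flow cytometry.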

[14] = Antiproliferative activity against relapsed human derived M5b Fab type Acute myeloid leukemic cells assessed as reduction in cell viability incubated for 48 hr by CellTiter-Glo assay; format: functional, cell-based; settings: Leukemia cell
Procedure, shortened: (§4)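 Primary AML peripheral blood or bone marrow mononuclear cells thawed and expanded ex vivo; blasts counted between day 10 and 13, characterised by CD123 FACS and FLT3 genotyping. Blasts treated 48 h; proliferation IC50 read by CellTiter-Glo.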

MOLM-13 [15] = test: Antitumor activity against human MOLM-13 cells harboring FLT-3 ITD mutant xenografted in BALB/c nude mouse assessed as decrease in phosphorylated FLT3 at Y591 residue at 150 mg/kg, po measured after 3 hrs by Western blot analysis; format: functional, organism-based; procedure, shortened: as §1
[16] = Antiproliferative activity against relapsed human derived M5b Fab type Acute myeloid leukemic cells harboring FLT3-ITD mutant assessed as reduction in cell viability incubated for 48 hr by CellTiter-Glo assay; format: functional, cell-based; settings: Leukemia cell; procedure, shortened: as §4
MV4-11 [17] = test: Induction of cell cycle arrest in human MV4-11 cells harboring FLT3-ITD mutant assessed decrease in cell accumulation at S phase after 24 hrs by Propidium iodide staining based flow cytometric analysis; format: functional; procedure, shortened: as §3
[18] = Antiproliferative activity against relapsed human derived M3 Fab type Acute myeloid leukemic cells assessed as reduction in cell viability incubated for 48 hr by CellTiter-Glo assay; format: functional, cell-based; settings: Leukemia cell; procedure, shortened: as §4
[19] = Antiproliferative activity against relapsed human derived Acute myeloid leukemic cells assessed as reduction in cell viability incubated for 48 hr by CellTiter-Glo assay; format: functional, cell-based; settings: Leukemia cell; procedure, shortened: as §4
MOLM-13 [20] = test: Induction of cell cycle arrest in human MOLM-13 cells harboring FLT3-ITD mutant assessed decrease in cell accumulation at S phase after 24 hrs by Propidium iodide staining based flow cytometric analysis; format: functional; procedure, shortened: as §3
MV4-11 [21] = test: Induction of apoptosis in human MV4-11 cells harboring FLT3-ITD mutant assessed necrotic cells at […] after 72 hrs by AnnexinV-FITC/Propidium iodide staining based flow cytometric analysis (reference value: 0.53 %); format: functional; settings: dose 0.15 µM
[22] = Antiproliferative activity against human derived M2 Fab type Acute myeloid leukemic cells assessed as reduction in cell viability incubated for 48 hr by CellTiter-Glo assay; format: functional, cell-based; settings: Leukemia cell; procedure, shortened: as §4

## C1=N/C2=N/c3ccc(OCCN4CCCC4)c(c3)COC/C=C/COCc3cccc(c3)C(=C1)N2 [PACRITINIB]
MV4-11 [1]
  Activity: 22.69%
MV4-11 [2]
  Activity: 24.5%
MOLM-13 [3]
  Activity: Active
MV4-11 [4]
  Activity: 15.1%
MV4-11 [5]
  Activity: 35.61%
MV4-11 [6]
  inhibition in vivo at 25 mg/kg: 38%
MV4-11 [7]
  Activity: Dose-Dependent Effect
MV4-11 [7]; MV4-11, 16 h
  EC50: 960 nM
MV4-11 [8]
  Activity: 3.74%
MV4-11 [9]
  Activity: Dose-Dependent Effect
MV4-11 [10]
  inhibition in vivo at 100 mg/kg: 121%
MOLM-13 [11]
  Activity: Active
MOLM-13 [12]
  inhibition in vivo at 150 mg/kg: 83%
RS4-11
  IC50: 930 nM
MV4-11 [13]
  Activity: Dose-Dependent Effect
[14]
  IC50: 460 nM
MOLM-13 [15]
  Activity: Active
[16]
  IC50: 250 nM
MV4-11 [17]
  Activity: Dose-Dependent Effect
[18]
  IC50: 210 nM
[19]
  IC50: 1330 nM
MOLM-13 [20]
  Activity: Dose-Dependent Effect
MV4-11 [21]
  Activity: 4.06%
[22]
  IC50: 350 nM

Source: ChEMBL document CHEMBL5715947 (Blood Cancer J, 2011)
